9 molecules from ChEMBL document CHEMBL3616437, “Thiazole compounds with activity against Cryptococcus gattii and Cryptococcus neoformans in vitro” (Eur J Med Chem, 2015) can be followed below.

pIC50: −log10 of the molar value. ≈ marks a conversion by molar mass, not a printed value.

For orientation: MIC means the least concentration at which growth counts as inhibited. Broadly, the pIC50 is the negative decadic logarithm of the IC50, by convention in mol/L.

The nature of data set [1]: Selectivity index, ratio of IC50 for African green monkey Vero cells to MIC for Cryptococcus neoformans ATCC 24067. The class given is toxicity, cell-based.
A short description of data set [2]: Selectivity index, ratio of IC50 for C57BL/6 mouse peritoneal macrophages to MIC for Cryptococcus neoformans ATCC 24067. In outline:
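SI = IC50/MIC. Thioglycollate-elicited peritoneal macrophages from C57BL/6 mice are seeded at 1 x 10^5/well. They are exposed for 48 h at 37°C to eight concentrations from 100 to 0.0128 µM. Viability read by MTT versus 0.5% DMSO control, triplicate in two experiments.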

A further data set concerns Cryptococcus neoformans. Put plainly: Antifungal activity against Cryptococcus neoformans ATCC 24067 after 48 to 72 hrs by broth microdilution method. The class given is functional. In outline: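 CLSI M27-A3 broth microdilution. Isolates subcultured twice on SDA, 48 h at 35°C. Saline suspension adjusted to 70% transmittance at 530 nm, then diluted to 1-5 x10^3 cells/mL in RPMI with L-glutamine, 0.165 M MOPS, pH 7.0. Compounds in DMSO, tested at […]. 35°C for 48-72 h. MIC read visually as the lowest concentration giving an optically clear well.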
In general terms: In broth dilution the organism is exposed to a series of concentrations in liquid medium.

In a further data set the test system is Vero. Put plainly: Cytotoxicity against African green monkey Vero cells assessed as cell viability measured after 48 hrs by MTT assay. The class given is cell-based. The conditions noted are these: Chlorocebus sabaeus. In short, it runs like this: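 VERO cells in D-MEM with 5% FBS, used up to 20 passages. Seeded 1 x 10^4 cells/well, pre-incubated 24 h at 37°C. Exposed 48 h at 37°C, 5% CO2, to eight nonserial dilutions from 100 to 0.0128 µM, with 0.5% DMSO control. MTT reduction read-out, corrected for background and blank. IC50 reported as median with 95% CI. Triplicate, two independent experiments.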
On the technique in general: Formazan colour is commonly taken as a measure of viable cells.

The nature of data set [3]: Cytotoxicity against C57BL/6 mouse peritoneal macrophages assessed as cell viability measured after 48 hrs by MTT assay. The class given is cell-based. The following applies: C57BL/6, Peritoneal macrophage cell. In outline:
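Thioglycollate-elicited peritoneal macrophages from male C57BL/6 mice, 6–8 weeks old, in RPMI with 10% FBS. Seeded 1 x 10^5 cells/well, pre-incubated 24 h at 37°C. Exposed 48 h at 37°C, 5% CO2, to eight nonserial dilutions from 100 to 0.0128 µM, with 0.5% DMSO control. MTT read-out, % inhibition versus DMSO control. IC50 reported as median with 95% CI. Triplicate, two independent experiments.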

Turning to `Clc1ccc(-c2csc(N/N=C3\CCCC\C3=C/c3ccccc3)n2)cc1`, the selectivity ratio in data set [1] was determined as 12.8. The Ratio in data set [2] is reported as 12.8. The lowest concentration to inhibit growth against Cryptococcus neoformans (MIC) was 7.8 µM (≈ 3.07 µg/mL). In addition, the pIC50 (in the data set with Vero; in data set [3]) was less than 4.00 each time.

Regarding `COc1ccc(-c2csc(N/N=C/c3ccncc3)n2)cc1`, the MIC against Cryptococcus neoformans was more than 250 µM.

On to `C(=C1/CCCC/C1=N\Nc1nc(-c2ccccc2)cs1)/c1ccccc1`, for which the selectivity ratio in data set [1] was determined as 6.41. Also, the Ratio in data set [2] was 6.41. Moreover, in the data set on Cryptococcus neoformans, 15.6 µM (≈ 5.61 µg/mL) was the least that counted as inhibitory (MIC). The pIC50 (in the data set with Vero; in data set [3]) was less than 4.00 throughout.

Consider `COc1ccc(-c2csc(N/N=C3\CCCC\C3=C/c3ccccc3)n2)cc1`, for which the selectivity ratio in data set [1] was 12.8. The Ratio in data set [2] was determined as 12.8. In addition, in the data set on Cryptococcus neoformans, the lowest concentration to inhibit growth (MIC) was 7.8 µM (≈ 3.04 µg/mL). For the same molecule, the pIC50 (with Vero; in data set [3]) was less than 4.00 in each case.

`CN(C)c1ccc(/C=N/Nc2nc(-c3ccccc3)cs2)cc1` had a minimum inhibitory concentration (MIC) against Cryptococcus neoformans of more than 250 µM.

For `COc1ccc(-c2csc(N/N=C/c3ccc(N(C)C)cc3)n2)cc1`, the MIC in the data set with Cryptococcus neoformans is more than 250 µM.

In the data set on Cryptococcus neoformans, `COc1ccc(-c2csc(N/N=C/c3ccccc3)n2)cc1` yielded an MIC of more than 250 µM.

The molecule `COc1ccc(-c2csc(N/N=C/c3ccc(C)cc3)n2)cc1` returned a minimal inhibitory concentration (MIC) in the data set on Cryptococcus neoformans of more than 250 µM.

With `COc1ccc(/C=N/Nc2nc(-c3ccc(Cl)cc3)cs2)cc1OC`, the selectivity ratio in data set [1] is 6.41. Moreover, the Ratio in data set [2] came out at 6.41. This molecule registered an MIC against Cryptococcus neoformans of 15.6 µM (≈ 5.83 µg/mL). Further, the pIC50 (with Vero; in data set [3]) was less than 4.00 each time.
